From ChEMBL document CHEMBL4130549, “Synthesis and bioactivities study of new antibacterial peptide mimics: The dialkyl cationic amphiphiles” (Eur J Med Chem, 2018)
Active and inactive are the calls of the source. The rule behind the calls is not given here.

Tests used:
[1] = tested on: Staphylococcus aureus; assay: Antibacterial activity against Staphylococcus aureus ATCC 29213 after 16 to 20 hrs by broth microdilution method; format: functional
Summary of the method: (§1)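 CLSI broth microdilution in cation-adjusted Mueller-Hinton broth. A 4-6 h culture was diluted to about 10⁶ CFU/mL and mixed 1:1 with twofold compound dilutions (256–0.5 µg/mL before mixing) prepared from aqueous stocks. Plates were incubated at 37 °C for 16-20 h. Each concentration was tested in duplicate, and the experiment was repeated at least twice.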

[2] = tested on: Enterococcus faecalis; assay: Antibacterial activity against Enterococcus faecalis after 16 to 20 hrs by broth microdilution method; format: functional
Summary of the method: (§2)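 Broth microdilution per CLSI in cation-adjusted Mueller-Hinton broth; 4-6 h cultures (~10⁸ CFU/mL) diluted to ~10⁶ CFU/mL and mixed 1:1 with twofold dilutions of water-dissolved compound (256 to 0.5 µg/mL). Incubated 16-20 h at 37 °C; MIC read visually. Each concentration run in duplicate, whole experiment repeated at least twice. MRSA, KPC and NDM-1 strains were clinical isolates.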

[3] = tested on: Escherichia coli; assay: Antibacterial activity against Escherichia coli ATCC 25922 after 16 to 20 hrs by broth microdilution method; format: functional; summary of the method: as §2
[4] = tested on: Salmonella enterica; assay: Antibacterial activity against Salmonella enterica after 16 to 20 hrs by broth microdilution method; format: functional; summary of the method: as §2
[5] = tested on: Staphylococcus aureus; assay: Antibacterial activity against methicillin-resistant Staphylococcus aureus after 16 to 20 hrs by broth microdilution method; format: functional; summary of the method: as §1
[6] = tested on: Klebsiella pneumoniae; assay: Antibacterial activity against carbapenemase-producing Klebsiella pneumoniae after 16 to 20 hrs by broth microdilution method; format: functional; summary of the method: as §2
[7] = tested on: Enterobacteriaceae; assay: Antibacterial activity against NDM-1-producing Enterobacteriaceae after 16 to 20 hrs by broth microdilution method; format: functional; summary of the method: as §2
[8] = Hemolytic activity in sheep RBC after 1 hr; format: ADME, cell-based, Ovis aries, Erythrocyte; conditions: sheep red blood cells (erythrocytes)
Summary of the method: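 Sheep RBCs suspended at 5% in PBS; 150 µL added to 50 µL compound dilutions (5120 to 10 µg/mL series). Incubated 1 h at 37 °C, then centrifuged; supernatant absorbance read at 540 nm. Lysis (%) = (A−A0)/(Atotal−A0)×100, with untreated 5% RBC as A0 and 0.1% Triton X-100 as total.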

[9] = tested on: Staphylococcus aureus; assay: Antibacterial activity against methicillin-resistant Staphylococcus aureus isolate M1 after 16 to 20 hrs by broth microdilution method; format: functional; summary of the method: as §1
[10] = tested on: Staphylococcus aureus; assay: Antibacterial activity against methicillin-resistant Staphylococcus aureus isolate M2 after 16 to 20 hrs by broth microdilution method; format: functional; summary of the method: as §1
[11] = tested on: Staphylococcus aureus; assay: Antibacterial activity against methicillin-resistant Staphylococcus aureus isolate M3 after 16 to 20 hrs by broth microdilution method; format: functional; summary of the method: as §1
[12] = tested on: Staphylococcus aureus; assay: Antibacterial activity against methicillin-resistant Staphylococcus aureus isolate M4 after 16 to 20 hrs by broth microdilution method; format: functional; summary of the method: as §1
[13] = tested on: Staphylococcus aureus; assay: Antibacterial activity against methicillin-resistant Staphylococcus aureus isolate M5 after 16 to 20 hrs by broth microdilution method; format: functional; summary of the method: as §1
[14] = tested on: Staphylococcus aureus; assay: Antibacterial activity against methicillin-resistant Staphylococcus aureus isolate M6 after 16 to 20 hrs by broth microdilution method; format: functional; summary of the method: as §1
[15] = tested on: Staphylococcus aureus; assay: Antibacterial activity against methicillin-resistant Staphylococcus aureus isolate M7 after 16 to 20 hrs by broth microdilution method; format: functional; summary of the method: as §1
[16] = tested on: Staphylococcus aureus; assay: Antibacterial activity against methicillin-resistant Staphylococcus aureus isolate M8 after 16 to 20 hrs by broth microdilution method; format: functional; summary of the method: as §1
[17] = tested on: Staphylococcus aureus; assay: Antibacterial activity against methicillin-resistant Staphylococcus aureus isolate M9 after 16 to 20 hrs by broth microdilution method; format: functional; summary of the method: as §1
[18] = tested on: Staphylococcus aureus; assay: Antibacterial activity against methicillin-resistant Staphylococcus aureus isolate M10 after 16 to 20 hrs by broth microdilution method; format: functional; summary of the method: as §1
[19] = tested on: Klebsiella pneumoniae; assay: Antibacterial activity against carbapenemase-producing Klebsiella pneumoniae isolate K1 after 16 to 20 hrs by broth microdilution method; format: functional; summary of the method: as §2
[20] = tested on: Klebsiella pneumoniae; assay: Antibacterial activity against carbapenemase-producing Klebsiella pneumoniae isolate K2 after 16 to 20 hrs by broth microdilution method; format: functional; summary of the method: as §2
[21] = tested on: Klebsiella pneumoniae; assay: Antibacterial activity against carbapenemase-producing Klebsiella pneumoniae isolate K3 after 16 to 20 hrs by broth microdilution method; format: functional; summary of the method: as §2
[22] = tested on: Klebsiella pneumoniae; assay: Antibacterial activity against carbapenemase-producing Klebsiella pneumoniae isolate K4 after 16 to 20 hrs by broth microdilution method; format: functional; summary of the method: as §2
[23] = tested on: Klebsiella pneumoniae; assay: Antibacterial activity against carbapenemase-producing Klebsiella pneumoniae isolate K5 after 16 to 20 hrs by broth microdilution method; format: functional; summary of the method: as §2
[24] = tested on: Klebsiella pneumoniae; assay: Antibacterial activity against carbapenemase-producing Klebsiella pneumoniae isolate K6 after 16 to 20 hrs by broth microdilution method; format: functional; summary of the method: as §2
[25] = tested on: Klebsiella pneumoniae; assay: Antibacterial activity against carbapenemase-producing Klebsiella pneumoniae isolate K7 after 16 to 20 hrs by broth microdilution method; format: functional; summary of the method: as §2
[26] = tested on: Klebsiella pneumoniae; assay: Antibacterial activity against carbapenemase-producing Klebsiella pneumoniae isolate K8 after 16 to 20 hrs by broth microdilution method; format: functional; summary of the method: as §2
[27] = tested on: Klebsiella pneumoniae; assay: Antibacterial activity against carbapenemase-producing Klebsiella pneumoniae isolate K9 after 16 to 20 hrs by broth microdilution method; format: functional; summary of the method: as §2
[28] = tested on: Klebsiella pneumoniae; assay: Antibacterial activity against carbapenemase-producing Klebsiella pneumoniae isolate K10 after 16 to 20 hrs by broth microdilution method; format: functional; summary of the method: as §2
[29] = tested on: Enterobacteriaceae; assay: Antibacterial activity against NDM-1-producing Enterobacteriaceae isolate N1 after 16 to 20 hrs by broth microdilution method; format: functional; summary of the method: as §2
[30] = tested on: Enterobacteriaceae; assay: Antibacterial activity against NDM-1-producing Enterobacteriaceae isolate N2 after 16 to 20 hrs by broth microdilution method; format: functional; summary of the method: as §2
[31] = tested on: Enterobacteriaceae; assay: Antibacterial activity against NDM-1-producing Enterobacteriaceae isolate N3 after 16 to 20 hrs by broth microdilution method; format: functional; summary of the method: as §2
[32] = tested on: Enterobacteriaceae; assay: Antibacterial activity against NDM-1-producing Enterobacteriaceae isolate N4 after 16 to 20 hrs by broth microdilution method; format: functional; summary of the method: as §2
[33] = tested on: Enterobacteriaceae; assay: Antibacterial activity against NDM-1-producing Enterobacteriaceae isolate N5 after 16 to 20 hrs by broth microdilution method; format: functional; summary of the method: as §2
[34] = tested on: Enterobacteriaceae; assay: Antibacterial activity against NDM-1-producing Enterobacteriaceae isolate N6 after 16 to 20 hrs by broth microdilution method; format: functional; summary of the method: as §2
[35] = tested on: Enterobacteriaceae; assay: Antibacterial activity against NDM-1-producing Enterobacteriaceae isolate N7 after 16 to 20 hrs by broth microdilution method; format: functional; summary of the method: as §2
[36] = tested on: Enterobacteriaceae; assay: Antibacterial activity against NDM-1-producing Enterobacteriaceae isolate N8 after 16 to 20 hrs by broth microdilution method; format: functional; summary of the method: as §2
[37] = tested on: Enterobacteriaceae; assay: Antibacterial activity against NDM-1-producing Enterobacteriaceae isolate N9 after 16 to 20 hrs by broth microdilution method; format: functional; summary of the method: as §2
[38] = tested on: Enterobacteriaceae; assay: Antibacterial activity against NDM-1-producing Enterobacteriaceae isolate N10 after 16 to 20 hrs by broth microdilution method; format: functional; summary of the method: as §2
[39] = tested on: Staphylococcus aureus; assay: Induction of cytoplasmic membrane depolarization in Staphylococcus aureus ATCC 29213 at 20 ug/ml measured every 2 mins for 12 mins by diSC35 staining based fluorescence assay; format: functional, organism-based
Summary of the method: (§3)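 Mid-log cells (4–6 h) pelleted, washed and resuspended (~10^8 CFU/mL) in PBS for S. aureus, or in 5 mM HEPES, 5 mM glucose and 100 mM KCl (1:1:1) for E. coli. Preloaded with diSC35 (10 µM, 50 µL), 30 min for S. aureus and 40 min plus EDTA (200 µM, 50 µL) for E. coli. Baseline read 8 min (ex 622/em 670 nm), then compound added to 20 µg/mL final and read every 2 min for 12 min. Water control.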

[40] = tested on: Escherichia coli; assay: Induction of cytoplasmic membrane depolarization in Escherichia coli ATCC 25922 at 20 ug/ml measured every 2 mins for 12 mins by diSC35 staining based fluorescence assay; format: functional, organism-based; summary of the method: as §3
[41] = tested on: Staphylococcus aureus; assay: Induction of inner membrane permeabilization in Staphylococcus aureus ATCC 29213 at 20 ug/ml measured every 2 mins for 12 mins by propidium iodide staining based fluorescence assay; format: functional, organism-based
Summary of the method: (§4)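 Mid-log cells (~10^8 CFU/mL) pre-incubated with propidium iodide (10 µM, 50 µL), 30 min for S. aureus and 40 min for E. coli. Fluorescence (ex 535/em 617 nm) read for 8 min, then compound added to 20 µg/mL final and monitored every 2 min for 12 min. Water-treated control.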

[42] = tested on: Escherichia coli; assay: Induction of inner membrane permeabilization in Escherichia coli ATCC 25922 at 20 ug/ml measured every 2 mins for 12 mins by propidium iodide staining based fluorescence assay; format: functional, organism-based; summary of the method: as §4
[43] = tested on: Escherichia coli; assay: Induction of outer membrane permeabilization in Escherichia coli ATCC 25922 at 20 ug/ml measured every 2 mins for 12 mins by NPN staining based fluorescence assay; format: functional, organism-based
Summary of the method: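 Mid-log E. coli (~10^8 CFU/mL) in black plates pre-incubated about 40 min with NPN (10 µM, 50 µL). Baseline read 8 min (ex 350/em 420 nm), then compound added to 20 µg/mL final and fluorescence followed every 2 min for 12 min. Water-treated control.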

CCCCCCCCN(CCCCCCCC)C(=O)[C@@H](N)CO.Cl
MIC [1]: 4 µg/mL | MIC [2]: 2 µg/mL | MIC [3]: 8 µg/mL | MIC [4]: 8 µg/mL | MIC [5]: 2 µg/mL | MIC [6]: 32 µg/mL | MIC [7]: 16 µg/mL | HC50 at 1 h [8]: > 1000 µg/mL | MIC [9]: 4 µg/mL | MIC [10]: 4 µg/mL | MIC [11]: 4 µg/mL | MIC [12]: 4 µg/mL | MIC [13]: 4 µg/mL | MIC [14]: 4 µg/mL | MIC [15]: 2 µg/mL | MIC [16]: 4 µg/mL | MIC [17]: 4 µg/mL | MIC [18]: 2 µg/mL | MIC [19]: 32 µg/mL | MIC [20]: 32 µg/mL | MIC [21]: 32 µg/mL | MIC [22]: 32 µg/mL | MIC [23]: 32 µg/mL | MIC [24]: 32 µg/mL | MIC [25]: 32 µg/mL | MIC [26]: 32 µg/mL | MIC [27]: 32 µg/mL | MIC [28]: 32 µg/mL | MIC [29]: 32 µg/mL | MIC [30]: 32 µg/mL | MIC [31]: 16 µg/mL | MIC [32]: 16 µg/mL | MIC [33]: 16 µg/mL | MIC [34]: 16 µg/mL | MIC [35]: 32 µg/mL | MIC [36]: 32 µg/mL | MIC [37]: 32 µg/mL | MIC [38]: 32 µg/mL | Activity [39]: Active | Activity [40]: Active | Activity [41]: Active | Activity [42]: Active | Activity [43]: Active

CCCCCCCCN(CCCCCCCC)C(=O)[C@H](N)CO.Cl
MIC [1]: 4 µg/mL | MIC [2]: 4 µg/mL | MIC [3]: 8 µg/mL | MIC [4]: 8 µg/mL | MIC [5]: 4 µg/mL | MIC [6]: 32 µg/mL | MIC [7]: 16 µg/mL | HC50 at 1 h [8]: 367 µg/mL | MIC [9]: 4 µg/mL | MIC [10]: 4 µg/mL | MIC [11]: 4 µg/mL | MIC [12]: 4 µg/mL | MIC [13]: 4 µg/mL | MIC [14]: 4 µg/mL | MIC [15]: 4 µg/mL | MIC [16]: 4 µg/mL | MIC [17]: 4 µg/mL | MIC [18]: 4 µg/mL | MIC [19]: 32 µg/mL | MIC [20]: 32 µg/mL | MIC [21]: 32 µg/mL | MIC [22]: 32 µg/mL | MIC [23]: 32 µg/mL | MIC [24]: 32 µg/mL | MIC [25]: 32 µg/mL | MIC [26]: 32 µg/mL | MIC [27]: 32 µg/mL | MIC [28]: 32 µg/mL | MIC [29]: 32 µg/mL | MIC [30]: 16 µg/mL | MIC [31]: 16 µg/mL | MIC [32]: 16 µg/mL | MIC [33]: 16 µg/mL | MIC [34]: 16 µg/mL | MIC [35]: 32 µg/mL | MIC [36]: 32 µg/mL | MIC [37]: 16 µg/mL | MIC [38]: 16 µg/mL | Activity [39]: Active | Activity [40]: Active | Activity [41]: Active | Activity [42]: Active | Activity [43]: Active
